Source: ChEMBL document CHEMBL4765388, “Fluoropyrimidin-2,4-dihydroxy-5-isopropylbenzamides as antitumor agents against CRC and NSCLC cancer cells” (Eur J Med Chem, 2020)
Calls of active or inactive are those of the source. The rule behind the calls is not given here.

Key:
A549 [1] = assay: Antiproliferative activity against human A549 cells measured after 48 hrs by SRB assay; assay type: functional
Procedure, shortened: (§1)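 Cells seeded and cultured overnight, then exposed to a gradient of compound concentrations for 48 h in medium with 5% FBS. A time-zero plate was fixed with 10% TCA at drug addition. After treatment, cells were fixed with 10% TCA and stained with 0.4% SRB in 1% acetic acid. Each experiment was run at least three times.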

NCI-H460 = assay: Antiproliferative activity against human NCI-H460 cells measured after 48 hrs by SRB assay; assay type: functional
Procedure, shortened: as §1, with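 “acid. Bound dye was dissolved in 10 mM trizma base, absorbance read at 515 nm, and GI50 derived.” for “acid.”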

NCI-H1975 [2] = assay: Antiproliferative activity against human NCI-H1975 cells measured after 48 hrs by SRB assay; assay type: functional
Procedure, shortened: as §1, with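 “acid. Bound dye was dissolved in 10 mM trizma base, absorbance read at 515 nm, and GI50 derived.” for “acid.”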

[3] = target: Heat shock protein HSP 90-alpha (Homo sapiens, UniProt P07900); assay: Inhibition of recombinant human full-length C-terminal Hsi-tagged HSP90alpha (1 to 732 residues) expressed in Escherichia coli measured after 2 to 3 hrs by FITC-labeled geldanamycin probe based fluorescence polarization assay
HCT-116 [4] = assay: Antiproliferative activity against human HCT-116 cells measured after 48 hrs by SRB assay; assay type: functional
Procedure, shortened: as §1, with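 “acid. Bound dye was dissolved in 10 mM trizma base, absorbance read at 515 nm, and GI50 derived.” for “acid.”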

HCT-116 [5] = assay: Potency index, ratio of BIIB021 IC50 to test compound IC50 for human HCT-116 cells; assay type: functional
A549 [6] = assay: Cell cycle arrest in human A549 cells assessed as accumulation at sub-G1 phase at 0.15 to 2.5 uM measured after 48 hrs by propidium iodide staining based flow cytometry; assay type: functional; conditions: dose 0.15-2.5 µM
Procedure, shortened: (§2)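 Cells in RPMI 1640 with 10% FBS, 37 °C, 5% CO2; 2.5×10^5/well, treated with DMSO or compound. Washed in PBS, fixed overnight in ice-cold 70% EtOH at -20 °C, stained in PBS with propidium iodide 80 µg/ml, Triton X-100 0.1% and RNase A 100 µg/ml. DNA content measured by FACScan; sub-G1 fraction quantified; means ± S.D., ≥3 independent experiments.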

HCT-116 [7] = assay: Inhibition of colony formation in human HCT-116 cells at 0.009 to 0.018 uM measured after 24 hrs by crystal violet staining based assay; assay type: functional, cell-based; conditions: dose 0.009-0.018 µM
Procedure, shortened: (§3)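 Cells at 5×10^3/well, exposed to DMSO or compound for 24 h. Drug was washed out, and cells were trypsinized, replated and grown for 10 days. Colonies were fixed and stained with crystal violet (0.5% in 70% EtOH) and counted as % of control. Repeated at least twice.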

A549 [8] = assay: Inhibition of colony formation in human A549 cells at 0.009 to 0.018 uM measured after 24 hrs by crystal violet staining based assay; assay type: functional, cell-based; conditions: dose 0.009-0.018 µM; procedure, shortened: as §3
NCI-H1975 [9] = assay: Inhibition of colony formation in human NCI-H1975 cells at 0.009 to 0.018 uM measured after 24 hrs by crystal violet staining based assay; assay type: functional, cell-based; conditions: dose 0.009-0.018 µM; procedure, shortened: as §3
A549 [10] = assay: Inhibition of HSP90 in human A549 cells assessed as upregulation of HSP70 expression at 0.075 to 1.25 uM after 24 hrs by Western blot analysis; assay type: cell-based; conditions: dose 0.075-1.25 µM
NCI-H1975 [11] = assay: Inhibition of HSP90 in human NCI-H1975 cells assessed as upregulation of HSP70 expression at 0.075 to 1.25 uM after 24 hrs by Western blot analysis; assay type: cell-based; conditions: dose 0.075-1.25 µM
A549 [12] = assay: Inhibition of HSP90 in human A549 cells assessed as down regulation of AKT expression at 0.075 to 1.25 uM after 24 hrs by Western blot analysis; assay type: cell-based; conditions: dose 0.075-1.25 µM
NCI-H1975 [13] = assay: Inhibition of HSP90 in human NCI-H1975 cells assessed as down regulation of AKT expression at 0.075 to 1.25 uM after 24 hrs by Western blot analysis; assay type: cell-based; conditions: dose 0.075-1.25 µM
A549 [14] = assay: Inhibition of HSP90 in human A549 cells assessed as down regulation of EGFR expression at 0.075 to 1.25 uM after 24 hrs by Western blot analysis; assay type: cell-based; conditions: dose 0.075-1.25 µM
NCI-H1975 [15] = assay: Inhibition of HSP90 in human NCI-H1975 cells assessed as down regulation of EGFR expression at 0.075 to 1.25 uM after 24 hrs by Western blot analysis; assay type: cell-based; conditions: dose 0.075-1.25 µM
NCI-H1975 [16] = assay: Cell cycle arrest in human NCI-H1975 cells assessed as accumulation at sub-G1 phase at 0.075 to 1.25 uM measured after 48 hrs by propidium iodide staining based flow cytometry; assay type: functional; conditions: dose 0.075-1.25 µM; procedure, shortened: as §2
A549 [17] = assay: Induction of apoptosis in human A549 cells assessed as increase in cleaved caspase 3 expression after 48 hrs by Western blot analysis; assay type: functional, cell-based
Procedure, shortened: (§4)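 Cells grown in RPMI 1640 with 10% FBS were left to attach overnight, then exposed to compound at stated concentrations for 48 h. Lysates were immunoblotted for cleaved PARP, γH2AX and cleaved caspase-3, -8 and -9. Each experiment was done at least three times.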

A549 [18] = assay: Induction of apoptosis in human A549 cells assessed as increase in cleaved caspase 8 expression after 48 hrs by Western blot analysis; assay type: functional, cell-based; procedure, shortened: as §4
A549 [19] = assay: Induction of apoptosis in human A549 cells assessed as increase in cleaved caspase 9 expression after 48 hrs by Western blot analysis; assay type: functional, cell-based; procedure, shortened: as §4
A549 [20] = assay: Induction of apoptosis in human A549 cells assessed as increase in cleaved PARP expression after 48 hrs by Western blot analysis; assay type: functional, cell-based; procedure, shortened: as §4
A549 [21] = assay: Induction of apoptosis in human A549 cells assessed as increase in activated gamma H2AX expression after 48 hrs by Western blot analysis; assay type: functional, cell-based; procedure, shortened: as §4
NCI-H1975 [22] = assay: Induction of apoptosis in human NCI-H1975 cells assessed as increase in cleaved caspase 3 expression after 48 hrs by Western blot analysis; assay type: functional, cell-based; procedure, shortened: as §4
NCI-H1975 [23] = assay: Induction of apoptosis in human NCI-H1975 cells assessed as increase in cleaved caspase 8 expression after 48 hrs by Western blot analysis; assay type: functional, cell-based; procedure, shortened: as §4
NCI-H1975 [24] = assay: Induction of apoptosis in human NCI-H1975 cells assessed as increase in cleaved caspase 9 expression after 48 hrs by Western blot analysis; assay type: functional, cell-based; procedure, shortened: as §4
NCI-H1975 [25] = assay: Induction of apoptosis in human NCI-H1975 cells assessed as increase in cleaved PARP expression after 48 hrs by Western blot analysis; assay type: functional, cell-based; procedure, shortened: as §4
NCI-H1975 [26] = assay: Induction of apoptosis in human NCI-H1975 cells assessed as increase in activated gamma H2AX expression after 48 hrs by Western blot analysis; assay type: functional, cell-based; procedure, shortened: as §4

CCNC(=O)c1noc(-c2cc(C(C)C)c(O)cc2O)c1-c1ccc(CN2CCOCC2)cc1 [LUMINESPIB]
GI50 (A549 [1]): 10 nM
GI50 (NCI-H460): 30 nM
GI50 (NCI-H1975 [2]): 20 nM

CC(C)c1cc(C(=O)N(Cc2ccc(Cl)cc2)c2ccc(Cn3c(=O)c(F)cn(C4CCCO4)c3=O)cc2)c(O)cc1O (stereo not drawn)
IC50 [3]: 54.7 nM
GI50 (HCT-116 [4]): 700 nM
GI50 (A549 [1]): 560 nM
GI50 (NCI-H460): 460 nM
GI50 (NCI-H1975 [2]): 160 nM

CC(C)c1cc(C(=O)N(Cc2ccccc2)c2ccc(Cn3c(=O)c(F)cn(C4CCCO4)c3=O)cc2)c(O)cc1O (stereo not drawn)
IC50 [3]: 45.3 nM
GI50 (HCT-116 [4]): 780 nM
GI50 (A549 [1]): 800 nM
GI50 (NCI-H460): 400 nM
GI50 (NCI-H1975 [2]): 160 nM

CC(C)c1cc(C(=O)Nc2ccc(Cn3c(=O)c(F)cn(C4CCCO4)c3=O)cc2)c(O)cc1O (stereo not drawn)
IC50 [3]: > 1000 nM
GI50 (HCT-116 [4]): > 10000 nM
GI50 (A549 [1]): > 10000 nM
GI50 (NCI-H460): > 10000 nM
GI50 (NCI-H1975 [2]): > 10000 nM

C=CCN(C(=O)c1cc(C(C)C)c(O)cc1O)c1ccc(Cn2c(=O)[nH]cc(F)c2=O)cc1
IC50 [3]: 48 nM
GI50 (HCT-116 [4]): 80 nM
GI50 (A549 [1]): 100 nM
GI50 (NCI-H460): 70 nM
GI50 (NCI-H1975 [2]): 50 nM

O=c1[nH]cc(F)c(=O)[nH]1 [FLUOROURACIL]
GI50 (HCT-116 [4]): > 10000 nM
GI50 (A549 [1]): 19800 nM

CCN(C(=O)c1cc(C(C)C)c(O)cc1O)c1ccc(Cn2c(=O)[nH]cc(F)c2=O)cc1
IC50 [3]: 44.9 nM
GI50 (HCT-116 [4]): 30 nM
GI50 (A549 [1]): 40 nM
GI50 (NCI-H460): 30 nM
GI50 (NCI-H1975 [2]): 30 nM

COc1c(C)cnc(Cn2cnc3c(Cl)nc(N)nc32)c1C [BIIB021]
GI50 (HCT-116 [4]): 150 nM
GI50 (NCI-H460): 210 nM
GI50 (NCI-H1975 [2]): 200 nM

COc1ccc(CN(C(=O)c2cc(C(C)C)c(O)cc2O)c2ccc(Cn3c(=O)c(F)cn(C4CCCO4)c3=O)cc2)cc1 (stereo not drawn)
IC50 [3]: 58.8 nM
GI50 (HCT-116 [4]): 720 nM
GI50 (A549 [1]): 920 nM
GI50 (NCI-H460): 390 nM
GI50 (NCI-H1975 [2]): 230 nM

CC(C)c1cc(-c2n[nH]c(=O)n2-c2ccc3c(ccn3C)c2)c(O)cc1O [GANETESPIB]
GI50 (HCT-116 [4]): 150 nM

CCCN(C(=O)c1cc(C(C)C)c(O)cc1O)c1ccc(Cn2c(=O)c(F)cn(C3CCCO3)c2=O)cc1 (stereo not drawn)
IC50 [3]: 48.2 nM
GI50 (HCT-116 [4]): 960 nM
GI50 (A549 [1]): 650 nM
GI50 (NCI-H460): 520 nM
GI50 (NCI-H1975 [2]): 340 nM

CC(C)c1cc(C(=O)N(Cc2ccc(C#N)cc2)c2ccc(Cn3c(=O)c(F)cn(C4CCCO4)c3=O)cc2)c(O)cc1O (stereo not drawn)
IC50 [3]: 45.3 nM
GI50 (HCT-116 [4]): 410 nM
GI50 (A549 [1]): 350 nM
GI50 (NCI-H460): 200 nM
GI50 (NCI-H1975 [2]): 130 nM

CC(C)c1cc(C(=O)N(C)c2ccc(Cn3c(=O)c(F)cn(C4CCCO4)c3=O)cc2)c(O)cc1O (stereo not drawn)
IC50 [3]: 40.9 nM
GI50 (HCT-116 [4]): 120 nM
GI50 (A549 [1]): 90 nM
GI50 (NCI-H460): 70 nM
GI50 (NCI-H1975 [2]): 60 nM

O=c1[nH]c(=O)n(C2CCCO2)cc1F (stereo not drawn) [TEGAFUR]
GI50 (HCT-116 [4]): > 10000 nM
GI50 (A549 [1]): > 50000 nM

CCN(C(=O)c1cc(C(C)C)c(O)cc1O)c1ccc(Cn2c(=O)c(F)cn(C3CCCO3)c2=O)cc1 (stereo not drawn)
IC50 [3]: 27.8 nM
GI50 (HCT-116 [4]): 10 nM
Ratio IC50 (HCT-116 [5]): 15
Activity (A549 [6]): Active
GI50 (A549 [1]): 70 nM
GI50 (NCI-H460): 60 nM
GI50 (NCI-H1975 [2]): 40 nM
inhibition (HCT-116 [7]): Active
inhibition (A549 [8]): Active
inhibition (NCI-H1975 [9]): Active
inhibition (A549 [10]): Active
inhibition (NCI-H1975 [11]): Active
inhibition (A549 [12]): Active
inhibition (NCI-H1975 [13]): Active
inhibition (A549 [14]): Active
inhibition (NCI-H1975 [15]): Active
Activity (NCI-H1975 [16]): Active
Activity (A549 [17]): Dose-dependent effect
Activity (A549 [18]): Dose-dependent effect
Activity (A549 [19]): Dose-dependent effect
Activity (A549 [20]): Dose-dependent effect
Activity (A549 [21]): Dose-dependent effect
Activity (NCI-H1975 [22]): Dose-dependent effect
Activity (NCI-H1975 [23]): Dose-dependent effect
Activity (NCI-H1975 [24]): Dose-dependent effect
Activity (NCI-H1975 [25]): Dose-dependent effect
Activity (NCI-H1975 [26]): Dose-dependent effect

C#CCN(C(=O)c1cc(C(C)C)c(O)cc1O)c1ccc(Cn2c(=O)[nH]cc(F)c2=O)cc1
IC50 [3]: 54.4 nM
GI50 (HCT-116 [4]): 40 nM
GI50 (A549 [1]): 30 nM
GI50 (NCI-H460): 70 nM
GI50 (NCI-H1975 [2]): 20 nM
